# Compounds with a hit are over-represented: about 3.4% of the library has one in this group of screens.
# SIRT5 block = blocks human SIRT5 desuccinylation of peptide; Purified SirT5, succinyl-peptide AMC, trypsin-coupled fluorescence; inhibition, % at 15 µM; hit rate 1.1% among 330,000; in the data active = inhibition above about 15%; inconclusive = no clear call, values can overlap the other calls
# S100A4 MyoIIA = S100A4-myosin IIA interaction inhibition; P26447; S100A4/TAMRA-MyoIIA peptide fluorescence polarization; inhibition, % at 10.7 µM; hit rate 0.14% among 360,000; AID 652163;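 active = mean inhibition of at least 70% across replicates, with every replicate also reaching that level; inconclusive = mean inhibition reaches 70% but some replicates fall short; inactive = mean inhibition below 70%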
#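 Material: S100A4 monomer (human). Medium: Calcium-containing HEPES buffer, pH 7.2. Probe or stimulus: labelled myosin peptide probe, 5 nM. Compound dosing: one concentration per compound. Timing: polarization read 5 min after assay mix addition, stable 5–60 min. Benchmarks: DMSO as neutral control, TFP as positive control.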
# MLL AF4-AF9 inh = blocks AF4 peptide binding to human AF9 | inhibition, % at 10 µM | AlphaScreen, biotin-AF4 peptide binding to FLAG-AF9 | AID 651704 | hit rate 0.47% among 350,000 | P42568;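 active = every replicate reaching a set inhibition limit, whatever the replicate mean, cut at about 25% in these data; inconclusive = mean inhibition reaches that limit but some replicates miss it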;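 note: 0% = plate neutral control median and 100% = total signal loss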
# ERAP1 HTS inh = ERAP1 (human) enzyme inhibition; Q9NZ08; recombinant ERAP1, Leu-AMC fluorescence, 60 min; inhibition, % at 10.7 µM; hit rate 0.15% among 340,000; AID 652197;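 active = mean replicate inhibition of at least 30%, or all replicates individually reaching that 30% level; inactive = mean below 30% and not every replicate reaching it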;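 note: 0% = neutral control wells and 100% = L-leucinethiol positive control wells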
# rRNA inh HTS = inhibitors of bacterial rRNA selective over humanized ribosomes; E. coli WT GFP vs humanized-ribosome RFP mutants, fluorescence, 24 h; hits give low values; DMSO median 0, no signal -100; GFP signal change (wild-type ribosome), % (concentration not given with the values); hit rate 1.6% among 350,000; AID 720706;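 active = significant combined selectivity score with lowered wild-type GFP, culture density cut under 30%, mutant RFP and density less affected; inactive = any of these conditions unmet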
# E-selectin induc = induces E-selectin expression in human endothelial cells. HUVEC E-selectin immunofluorescence imaging; normalized: neutral wells 0, TNF-alpha wells 100. activation, % at 7.58 µM. hit rate 0.37% among 260,000. AID 686992;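 active = mean E-selectin-positive cell signal at least 10% of the positive control, reached in at least 60% of replicates, without over 20% cell loss; inconclusive = no rule given, readout overlaps actives, possibly toxicity-flagged; inactive = the rest, including those meeting only one limit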
# Target sequence (P16581 whole entry, looked up): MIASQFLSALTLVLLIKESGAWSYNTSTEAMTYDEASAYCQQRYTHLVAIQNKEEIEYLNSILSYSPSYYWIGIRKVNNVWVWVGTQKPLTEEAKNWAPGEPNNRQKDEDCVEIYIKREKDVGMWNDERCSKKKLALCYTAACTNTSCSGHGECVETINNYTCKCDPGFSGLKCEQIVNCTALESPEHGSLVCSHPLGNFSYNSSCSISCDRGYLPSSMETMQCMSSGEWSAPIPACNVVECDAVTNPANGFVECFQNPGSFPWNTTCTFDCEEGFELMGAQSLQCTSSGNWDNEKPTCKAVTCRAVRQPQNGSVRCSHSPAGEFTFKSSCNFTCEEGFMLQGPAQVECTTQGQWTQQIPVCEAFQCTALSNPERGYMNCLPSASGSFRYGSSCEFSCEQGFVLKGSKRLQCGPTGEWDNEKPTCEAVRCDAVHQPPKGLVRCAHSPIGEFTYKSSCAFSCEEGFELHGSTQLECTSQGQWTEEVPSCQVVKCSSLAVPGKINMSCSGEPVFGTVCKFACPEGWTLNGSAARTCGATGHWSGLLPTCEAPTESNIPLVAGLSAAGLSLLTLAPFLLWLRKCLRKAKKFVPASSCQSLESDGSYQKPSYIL
#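 Test system: HUVEC; input: 3,000 HUVEC/well; measured by: immunofluorescence imaging; read-out: % PE-positive cells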
# The depositor's hits bear a star; ? = inconclusive; nt = no result given; ! = not active in a repeat.
SMILES,SIRT5 block,S100A4 MyoIIA,MLL AF4-AF9 inh,ERAP1 HTS inh,rRNA inh HTS,E-selectin induc
CCOc1cc(/C=C2\CCCc3c2nc2ccccc2c3C(=O)O)ccc1OC,-5,80*,4,3,52,4
Cc1cc(C)c(C)c(S(=O)(=O)N2CCNCC2)c1C,-5,-4,0,-4,11,2
O=P(NC1CCCCC1)(c1ccccc1)c1ccccc1,-2,-4,1,4,-9,0
C[C@H](O)C#Cc1cnc2c(c1)C(=O)N([C@@H](C)CO)C[C@H](C)[C@@H](CN(C)Cc1cccc(F)c1)O2,0,-3,-1,-4,-3,0
CC(C)C1Nc2ccc(C(=O)O)cc2C2C=CCC21 (centres undefined),23*,-15,1,4,15,0
CCCc1c(C(=O)Nc2ccc(OC)cc2)cnn1-c1ccccc1,-1,-7,-2,5,-24*,0
COCC(=O)N1[C@@H](C#N)[C@H](c2ccccc2-c2cccc(F)c2)[C@@H]1CO,3,-3,-2,3,0,0
COc1ccc(S(=O)(=O)N[C@@H]2CC[C@@H](CCNC(=O)CN3CCOCC3)O[C@@H]2CO)cc1,1,2,0,1,2,0
CCOC(=O)C(=O)C1=CN(Cc2ccccc2)C=C(C#N)C1,2,-1,2,-3,10,52*
O=C(Nc1ccc(Cl)cc1)N1C[C@H]2[C@@H](c3ccccc31)[C@@H](CO)N2CC1CCCC1,-1,13,-1,1,-57,0
COC(=O)c1ccsc1NC(=O)C1COc2ccccc2O1 (centres undefined),1,7,-5,5,-32*,0
COc1ccc(Cn2c(-c3ccc(Br)cc3)c[n+]3ccccc23)cc1,-1,-3,2,-8,-30*,nt
CCN(CC)S(=O)(=O)c1ccc(-c2csc(C)n2)s1,2,-3,nt,4,-14,0
Cc1noc(C)c1S(=O)(=O)N(C)C[C@@H]1OCCCC[C@H](C)Oc2ccc(NC(=O)NC3CCCCC3)cc2C(=O)N([C@H](C)CO)C[C@@H]1C,3,-1,2,0,1,0
C[C@@H]1CN([C@H](C)CO)S(=O)(=O)c2ccc(-c3cccc(F)c3)cc2O[C@@H]1CN(C)S(=O)(=O)c1ccccc1,16*,3,-1,-3,2,0
C[C@@H]1CN([C@H](C)CO)C(=O)Cc2cc(NC(=O)CCC(F)(F)F)ccc2O[C@H]1CN(C)C(=O)Nc1ccc(C(F)(F)F)cc1,nt,nt,nt,nt,2,0
Cc1ccc(-c2nc(C#N)c(NCC3CCCO3)o2)cc1 (centres undefined),-24,5,2,-3,-24*,nt
CS(=O)(=O)Nc1ccc2c(c1)[C@H]1C[C@H](CC(=O)NCc3ccccc3)O[C@H](CO)[C@H]1O2,16*,-1,-2,9,18,0
CN1CCN(C(=O)C[C@H]2C=C[C@@H](NS(=O)(=O)c3cccc(F)c3)[C@@H](CO)O2)CC1,2,-4,-7,-1,-1,0
Cc1ccc(S(=O)(=O)N(C)C[C@H]2Oc3c(NC(=O)Nc4ccccc4)cccc3C(=O)N([C@H](C)CO)C[C@@H]2C)cc1,4,-9,2,0,2,0
C[C@H]1CN([C@@H](C)CO)C(=O)Cc2cc(NC(=O)Nc3ccc(C(F)(F)F)cc3)ccc2O[C@H]1CN(C)C(=O)NC1CCCCC1,1,6,2,-2,nt,nt
O=C(C[C@@H]1CC[C@H]2[C@@H](COC[C@@H](O)CN2CC2CCOCC2)O1)N1CCOCC1,2,-1,-6,0,2,0
C[C@H](CO)N1C[C@H](C)[C@@H](CN(C)S(=O)(=O)c2ccccc2)Oc2ccc(NC(=O)Nc3ccc(C(F)(F)F)cc3)cc2C1=O,13,-23,2,2,-3,431*!
Cc1cccc(NC(=S)N2CCN(c3ccccn3)CC2)c1,-2,-2,-2,1,11,nt
CC(Oc1ncnc2ccccc12)C(=O)Nc1cccc(S(=O)(=O)N2CCOCC2)c1 (centres undefined),-7,1,29*,-3,-7,nt
SMILES,SIRT5 block,S100A4 MyoIIA,MLL AF4-AF9 inh,ERAP1 HTS inh,rRNA inh HTS,E-selectin induc
O=C(Nc1ccc2oc(Cc3ccc(Cl)cc3)nc2c1)c1cccnc1,nt,-1,nt,0,-14,nt
C[C@H](CO)N1C[C@H](C)[C@H](CN(C)Cc2ccc(-c3ccccc3)cc2)Oc2ccc(NC(=O)C3CC3)cc2C1=O,2,5,-3,0,1,0
C[C@@H]1CN([C@H](C)CO)C(=O)c2cccc(NS(=O)(=O)c3cccs3)c2O[C@@H]1CN(C)C(=O)NC1CCCCC1,1,-4,0,-5,-1,-4
Cc1c(C(=O)N2CCN(S(=O)(=O)c3cc(F)ccc3F)CC2)oc2ccccc12,-3,-3,-6,1,-18,343*
C[C@H]1CN([C@@H](C)CO)C(=O)c2cc(NC(=O)Nc3ccc(C(F)(F)F)cc3)ccc2O[C@H]1CN(C)Cc1ccc2c(c1)OCO2,0,0,3,-3,-35,0
Cc1cccc(/C(N)=N/OC(=O)COc2ccc(Cl)cc2)c1,35*,0,1,4,5,nt
C[C@@H]1CCCCO[C@H](CN(C)C(=O)C2CCCCC2)[C@@H](C)CN([C@H](C)CO)C(=O)c2cc(NC(=O)Cc3ccccc3)ccc2O1,-2,-10,0,2,4,0
O=C(COC(=O)c1cc(=O)[nH]c2ccccc12)Nc1ccc(Cl)c(S(=O)(=O)N2CCOCC2)c1,1,-2,1,-5,-5,0
C=C1SC(Nc2c(C)cccc2C)=NC12CCCCC2,-2,-21,1,nt,-22*,nt
COC(=O)c1ccc(COc2ccccc2/C=C(\C#N)C(=O)Nc2ccc(C)cc2C)cc1,-7,-3,1,37*,2,nt
CC(=O)NC(=S)NNC(=O)CCc1ccccc1,-3,-4,-2,-1,-24*,0
CCN(C[C@H]1N[C@@](C)(C(=O)OC)[C@H]2C(=O)N(Cc3ccccc3)C(=O)[C@@H]12)S(=O)(=O)c1ccc(C)cc1,2,15,-1,-4,-21*,nt
COc1cccc(NC(=O)c2nn(C)c(C(=O)Nc3cccc(OC)c3)c2[N+](=O)[O-])c1,-1,-5,-3,0,-40*,0
O=C(O)c1ccc(NC(=O)c2cccc(C(=O)Nc3ccc(C(=O)O)cc3)c2)cc1,33*,1,-4,-29,-2,nt
